According to ChEMBL document CHEMBL3763107, “Anti-inflammatory neolignans from the roots of Magnolia officinalis” (Bioorg Med Chem, 2016):
Calls of active or inactive are those of the source. No cut-off for these calls is given here.

Tests used:
Assay type in all cases: functional, cell-based
[1] = (§1) Antiinflammatory activity in human neutrophils assessed as inhibition of FMLP/CB-induced elastase release using MeO-Suc-Ala-Ala-Pro-Val-p-nitroanilide as substrate incubated for 5 mins by spectrophotometric analysis; details: Neutrophil
Summary of the method: (§2)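 Neutrophils from healthy donor blood, isolated by dextran sedimentation, Ficoll gradient and hypotonic lysis, kept in Ca2+-free HBSS pH 7.4 at 4 °C. Cells at 6 × 10^5/mL with 100 µM substrate, 2 min at 37 °C, then drug or 0.1% DMSO vehicle for 5 min. Activated with 100 nM FMLP + 0.5 µg/mL CB. A405 followed continuously; % of drug-free activated control; IC50 from mean of n = 3.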

Neutrophil [2] = experiment: as §1; summary of the method: as §2
[3] = (§3) Antiinflammatory activity in human neutrophils assessed as inhibition of FMLP/CB-induced superoxide anion generation by measuring superoxide dismutase-inhibitable reduction of ferricytochrome c by spectrophotometric analysis; details: Neutrophil
Summary of the method: (§4)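 Dextran/Ficoll-purified human neutrophils (6 × 10^5 cells/mL) with ferricytochrome c and 1 mM Ca2+, 2 min at 37 °C. Primed with 1 µg/mL cytochalasin B, then 100 nM FMLP. A550 monitored continuously with stirring. Superoxide taken as the SOD (100 U/mL)-inhibitable reduction using ε 21.1/mM/10 mm. IC50 from mean of n = 3.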

Neutrophil [4] = experiment: as §3; summary of the method: as §4
Neutrophil [5] = experiment: Induction of FMLP/CB-mediated superoxide anion generation in human neutrophils by measuring superoxide dismutase-inhibitable reduction of ferricytochrome c by spectrophotometric analysis
Neutrophil [6] = experiment: Induction of superoxide anion generation in human neutrophils by spectrophotometric analysis
Neutrophil [7] = experiment: Induction of ferricytochrome c reduction in human neutrophils by spectrophotometric analysis

SMILES | IC50 [1] [µM] | IC50 [3] [µM] | inhibition (Neutrophil [2]) | inhibition (Neutrophil [4]) | Activity (Neutrophil [5]) | Activity (Neutrophil [6]) | Activity (Neutrophil [7])
C=CCc1ccc(O)c(-c2cc(CC=C)cc3c2O[C@@H]2[C@H]3[C@@H](C(C)C)CC[C@@]2(C)O)c1 | 2.59 | 4.17 | Dose-dependent effect | Dose-dependent effect | – | – | –
C=CCc1ccc(O)c(-c2cc(O[C@H]3CCc4cc(CC=C)cc(-c5cc(CC=C)ccc5O)c4O3)ccc2O)c1 | 2.25 | – | Dose-dependent effect | – | Active | – | –
C=CCc1ccc(O)c(-c2cc(CC=C)cc([C@H]3C[C@](C)(O)CC[C@@H]3C(C)C)c2O)c1 | 3.56 | 8.16 | Dose-dependent effect | Dose-dependent effect | – | – | –
C=CCc1ccc(Oc2cc(CC=C)c3c(c2O)O[C@@]2(C)CC[C@@H](C(C)C)[C@@H]3C2)cc1 | 3.67 | 3.54 | Dose-dependent effect | Dose-dependent effect | – | – | –
C=CCc1ccc(O)c(-c2ccc(O[C@@H]3CCc4cc(CC=C)cc(-c5cc(CC=C)ccc5O)c4O3)cc2O)c1 | 3.81 | 19.3 | Dose-dependent effect | Dose-dependent effect | – | – | –
C=CCc1ccc(O)c(-c2cc(CC=C)cc([C@H]3C[C@@](C)(O)CC[C@@H]3C(C)C)c2O)c1 | 2.16 | 4.21 | Dose-dependent effect | Dose-dependent effect | – | – | –
C=CCc1ccc(O)c(-c2cc(CC=C)cc([C@@H]3[C@@H](C(C)C)CC[C@@](C)(O)[C@@H]3O)c2O)c1 | 10.7 | 15.1 | Dose-dependent effect | Dose-dependent effect | – | – | –
CNC(=O)c1cc(Oc2ccc(NC(=O)Nc3ccc(Cl)c(C(F)(F)F)c3)cc2)ccn1 [SORAFENIB] | 2 | 3.2 | – | – | – | – | –

Second part, led by results:

IC50 [1] [µM] | IC50 [3] [µM] | SMILES | inhibition (Neutrophil [2]) | inhibition (Neutrophil [4]) | Activity (Neutrophil [5]) | Activity (Neutrophil [6]) | Activity (Neutrophil [7])
18.2 | 7.89 | C=CCc1ccc(O)c(-c2ccc(O)c(OC)c2)c1 | Dose-dependent effect | Dose-dependent effect | – | – | –
8.18 | 14.3 | C=CCc1ccc(O)c(-c2ccc(OC)c(CC=C)c2)c1 [METHYLHONOKIOL] | Dose-dependent effect | Dose-dependent effect | – | – | –
14.8 | 10.8 | C=CCc1ccc(O)c(-c2cc(CC=C)cc([C@@H]3C=C(C)CC[C@H]3C(C)C)c2O)c1 | Dose-dependent effect | Dose-dependent effect | – | – | –
3.39 | 5.48 | C=CCc1ccc(O)c(-c2cc(CC=C)cc(OC)c2O)c1 | Dose-dependent effect | Dose-dependent effect | – | – | –
0.63 | – | C=CCc1ccc(O)c(-c2cc(CC=C)cc(C=O)c2O)c1 | Dose-dependent effect | – | – | Active | –
3.3 | – | C=CCc1ccc(Oc2cc(CC=C)cc(O)c2O)cc1 [OBOVATOR] | Dose-dependent effect | – | – | – | Active
